This passage reports cytotoxicity results from ChEMBL document CHEMBL4513216, “Probing the Open Global Health Chemical Diversity Library for Multistage-Active Starting Points for Next-Generation Antimalarials” (ACS Infect Dis, 2020).

SMILES strings stand for the structures.

A short description of the series: Toxicity liver stage against HepG2, at 10uM. The arrangement: test concentration 10 uM, cell line HepG2-A16-CD81EGFP. The conditions noted are these: human, HepG2-A16-CD81EGFP cells; read-out: INHIBITION
Type of series: cell-based. Put shortly: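 Uninfected HepG2-A16-CD81EGFP cells, 3 × 10^3 per well, 1536-well, plated on prespotted compound at 10 μM final, parasite-free screening media added to match infected plates; puromycin 10 μM positive, DMSO 0.5% negative; run in parallel with 48 h PbLuc assay at 37 °C, 5% CO2; viability by CellTiter-Glo luminescence, normalized to controls.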
With `O=C(NCN1CCc2ccccc2C1)c1cnccn1`, the cytotoxicity at 10 µM was determined as 20.2%.
As to `O=C(NC[C@H]1OC[C@@H](NC2CCC2)[C@@H]1O)Nc1ccccc1`, the cytotoxicity at 10 µM was -4.16%.
As for `Cc1cccc(CNC[C@H]2COCc3nc4cccnc4n32)n1`, the figure is -1.79%.
Regarding `COC(=O)c1cccc(C(=O)NCc2ccco2)n1`, the cytotoxicity at 10 µM worked out at 7.44%.
The result for `COc1ccc(S(=O)(=O)NCCCc2ccc(N(C)C)cc2)cc1Cl` reads -0.399%; that for `COc1ccc(F)cc1S(=O)(=O)NCCn1cnc(C)cc1=O`, -6.49%.
The result for `N#Cc1cccc(CN2C[C@@H](NC(=O)C3CC3)[C@H]3OCCC[C@H]32)c1` reads 6.44%; that for `NC(=O)C1CCN(c2nc3nccc(-c4ccncc4)c3c(=O)[nH]2)CC1`, 6.09%; that for `CC(=O)N1N=C(c2ccccc2)OC1C(=O)NCCc1cccc(Cl)c1` (centres undefined), 2.82%.
As for `CCC(=O)N1CCN(c2ncnc3cc4c(cc23)OCCO4)CC1`, the figure is 10.2%.
Turning to `CC(NC(=O)CN1CCN(Cc2ccc(Br)s2)CC1)c1ccccc1` (centres undefined), the cytotoxicity at 10 µM came to 8.44%.
As for `N#Cc1ccc(F)c(CN2CCc3sccc3C2)c1`, the figure is -3.09%.
The result for `COc1ccc(C)nc1NC(=O)Cc1c(C)nn(C)c1C` reads -0.302%; that for `O=C(NCC1CC1)C1CCCN(c2cccc(C(F)(F)F)n2)C1` (centres undefined), 8.21%; that for `CCc1nc(C(=O)N(CC)CC(=O)N(C)C)nn1-c1ccccc1Cl`, 5.25%.
As for `CCSCCC(=O)Nc1ncn(Cc2ccccc2)n1`, the figure is 4.74%; as for `CC(C)N(CCSc1ncnc2[nH]ncc12)C(C)C`, 0.25%; as for `CC(c1cccc(O)c1)N(C)S(N)(=O)=O` (centres undefined), -1.89%.
For `CC1CN(C2CCN(Cc3nccn3CC(F)(F)F)CC2)CCO1` (centres undefined), the cytotoxicity at 10 µM was -1.32%.
As to `CCN1CCN(c2ccc(C(=O)NC(C)c3ccncc3)cc2)CC1` (centres undefined), the cytotoxicity at 10 µM was -16.6%.
As for `Cn1c(=O)oc2ccc(Nc3ncc(C#N)cc3Cl)cc21`, the figure is -1.21%; as for `CC(C(=O)NCCc1cccs1)N1CCC(n2ccnc2)CC1` (centres undefined), -16%; as for `Cc1cc(C)n(CC2CCCCN2C(=O)c2sccc2C#N)n1` (centres undefined), -0.497%.
With `Cc1ccc(C(=O)O)cc1S(=O)(=O)N(C)c1cccc(C#N)c1`, the cytotoxicity at 10 µM amounted to 10.6%.
In the case of `O=C1CC(N(C(=O)CCc2c[nH]c3ccccc23)C2CC2)C(=O)N1` (centres undefined), the cytotoxicity at 10 µM is 0.247%.
As for `CC(C)C(c1cccnc1)N(C)C(=O)Cc1c(F)cccc1F` (centres undefined), the cytotoxicity at 10 µM is -0.595%.
As for `O=C(COCc1ccccc1Cl)Nc1ccnn1CC1CCOC1` (centres undefined), the figure is -1.9%; as for `CCCNC(=O)CNc1cc(C(=O)N2CCSCC2)ccc1C`, -5.91%; as for `O=C(CN1CCCCCCC1=O)NCc1ccccn1`, -15.3%.
`CN(C)S(=O)(=O)N1CCC(Oc2ccc(C#N)cc2)CC1`: the cytotoxicity at 10 µM was 3.96%.
Turning to `O=C(c1ccc[nH]1)N1CCCn2c(CN3CCCCC3)nnc2C1`, the cytotoxicity at 10 µM is -106%.
As to `Cc1cccc(N2CC3(COCCN(c4ccncn4)C3)OCC2=O)c1` (centres undefined), the cytotoxicity at 10 µM was -105%.
Turning to `O=C(c1ccc2[nH]ccc2c1)N1CCn2cc(CN3CCCC3)nc2C1`, the cytotoxicity at 10 µM is -78.2%.
Take `CC(=O)N1CCCC2(C1)CN(C(=O)Cc1ccccc1)CCO2` (centres undefined): the cytotoxicity at 10 µM is -83.9%.
As for `Cc1occc1C(=O)N1CCC2(CC1)NC(=O)CC2c1cnn(C)c1` (centres undefined), the figure is -4.99%.
As for `OCc1ccc(CN(CCCn2ccnc2)Cc2ccncc2)o1`, the figure is -4.41%; as for `Cc1ccc(C(=O)N2CCC3(CC2)CN(CCN(C)C)C(=O)O3)c(F)c1`, 7.46%; as for `COc1cc(OC)c(-c2nc3c([nH]2)c(C2CC2)nn3C)cc1OC`, -5.02%.
Take `CCc1nnc(CN(C)c2nccc(N3CCCC(O)C3)n2)o1` (centres undefined): the cytotoxicity at 10 µM is -4.68%.
`CCOC(=O)CC1CCCCN1C(=O)c1cc(=O)[nH]c(=O)[nH]1` (centres undefined): the cytotoxicity at 10 µM stood at 5.76%.
Turning to `CCC[C@H]1CN(Cc2ccc(N(C)C)nc2)C[C@@H]1NC(=O)CO`, the cytotoxicity at 10 µM worked out at 9.23%.
On to `CC[C@H](C)[C@@H](CO)NC(C)Cc1ccc(C)cc1` (some centres undefined), for which the cytotoxicity at 10 µM was -4.48%.
The result for `CC(C)[C@H]1COC(=O)N1CC(=O)N(C)CCCn1cccn1` reads -157%; that for `CCn1cncc1C1CC(=O)Nc2c1c(C)nn2-c1ccc(C)cc1` (centres undefined), -8.23%; that for `COCCN(C)C[C@@H]1CN(C(=O)c2ccc3c(c2)OCO3)C[C@@H]1CO`, 8.47%.
Consider `CC(C)[C@@H]1CN(c2ncc(F)cn2)C[C@H]1NS(=O)(=O)N(C)C`, for which the cytotoxicity at 10 µM amounted to 14%.
As to `Cc1cc(C(=O)N2CC[C@@]3(O)CCN(S(C)(=O)=O)C[C@H]3C2)c(C)n1C`, the cytotoxicity at 10 µM is -8%.
As for `CS(=O)(=O)N[C@H]1CN(C(=O)CCc2ccc(=O)[nH]n2)C[C@@H]1C1CC1`, the figure is 1.56%.
As for `O=C(CCC1CCN(C2CCSCC2)CC1)NCC1CCCO1` (centres undefined), the figure is 8.73%.
The result for `CC(CCc1ccc(O)cc1)NC1CCN(C(=O)C(C)C)CC1` (centres undefined) reads -4.89%; that for `Cc1ccc(O)c(C(=O)N2CCC3(CCCNC3)C2)c1` (centres undefined), -10.2%; that for `CC(C)c1nc(N2CCC(N3CCCCCC3)CC2)c2cnn(C)c2n1`, -135%.
For `Cc1nccn1CCN(C)C(=O)c1cn(CC2CCCCC2)nn1`, the cytotoxicity at 10 µM was -1.84%.
Turning to `c1cc(CN2CCC(n3cc(CN4CCCC4)nn3)CC2)cs1`, the cytotoxicity at 10 µM is -6.26%.
As for `C[C@@H]1CN(C(=O)C2(N3CCCCC3)Cc3ccccc3C2)C[C@H](C)O1`, the figure is -0.238%; as for `Cc1ccc(C(=O)NCCC2CCN(C)CC2)cc1N(C)S(C)(=O)=O`, -15.1%; as for `Cc1nn2c(N3CCC(O)CC3)cc(-c3ccccc3)nc2c1C`, -6.54%.
As for `CCc1nc(C2CCCN2Cc2nnc(C3CCC3)o2)no1` (centres undefined), the figure is 1.48%.
The result for `Cc1ccccc1CC(=O)N1CCOCC1c1c(C)n[nH]c1C` (centres undefined) reads -5.6%; that for `c1cnnc(N2CCCC2CNCc2nc(-c3ccoc3)no2)c1` (centres undefined), -18.7%; that for `CCNc1cc2c(nn1)CCN(C(=O)c1ccc(C(N)=O)cc1)C2`, -15.6%.
On to `Cc1cccc(OCC(O)CN2CCC(c3ccn[nH]3)CC2)c1` (centres undefined), for which the cytotoxicity at 10 µM was -3.6%.
As for `Cn1cc(C2CCCN2Cc2cscn2)cn1` (centres undefined), the figure is 4.24%; as for `CCCNC(=O)C1CCN(Cc2csc(C(C)C)n2)CC1`, -19.5%.
The result for `Cc1nc(C)n(CC2CCCCN2CCOc2ccc(C#N)cc2)n1` (centres undefined) reads -6.79%.
With `Cc1nc(C)n(CC2CN(CCOc3ccc(C#N)cc3)CCO2)n1` (centres undefined), the cytotoxicity at 10 µM is -2.69%.
The result for `O=C(CCc1cc(F)ccc1F)NS(=O)(=O)c1ccc2c(c1)OCCO2` reads -18.8%; that for `Cc1cn2nc(N3CCN(Cc4nc(C(C)C)no4)CC3)sc2n1`, -7.27%; that for `NC(=O)COc1cccc(C(=O)N2CCCC(n3ccnc3)C2)c1` (centres undefined), -9.63%.
For the compound `O=C(CN1CCN(C(=O)Cc2ccc3c(c2)OCCO3)CC1)NC1CC1`, the cytotoxicity at 10 µM was -2.35%.
The result for `CC(CCc1ccccc1)NC(=O)Nc1cnn(CC(N)=O)c1` (centres undefined) reads 1.64%; that for `NC(=O)C1CCC(NC(=O)COc2ccc(Cl)c(Cl)c2)CC1` (centres undefined), -12.5%.
The result for `CC(C)COC(C)C(=O)NCc1ccc(N(C)C)cc1` (centres undefined) reads 2.53%; that for `O=C(NCCS(=O)(=O)N1CCc2ccccc21)c1c(O)cc(F)cc1F`, 0.217%; that for `Cc1ccc(CN(Cc2cccnc2)C2CC(C)(C)NC(C)(C)C2)s1`, 4.94%.
The result for `Cc1ncnc2c1CCN(Cc1ccc3c(c1)OCO3)CC2` reads -9.23%; that for `O=C(c1cnccn1)N1C[C@@H]2CCN(c3cccnc3)C[C@@H]2C1`, -65.8%.
With `Cc1ncsc1CN1C[C@@H]2COC[C@]2(C(=O)NCc2cccnc2)C1`, the cytotoxicity at 10 µM is -106%.
The result for `O=C(N1CCCC1)N1CCC2(CC1)COCCN(Cc1cccnc1)C2` reads -77.3%; that for `O=C(c1ccsc1)N1CCO[C@@H]2CN(Cc3nccs3)C[C@@H]2C1`, -108%.
The result for `Cc1ccc(CN2CCn3c(C(=O)N(C)C)cnc3C2)cc1` reads -68.9%; that for `COc1ccc(C[C@H]2CN(C(=O)CN(C)C)CC[C@H]2OC)cc1`, 3.96%.
The result for `COCCN1CCOCC12CCN(c1cnccn1)CC2` reads -102%; that for `Cc1noc(C)c1CN1CCC2(CC1)C(c1ccccc1)CC(=O)N2C` (centres undefined), -105%; that for `c1ccc(CN2CCC3(CC2)CCN(c2ccccn2)C3)nc1`, -128%.
Take `O=C(C1CC(F)(F)C1)N1C[C@@H]2CN(Cc3ccsc3)CCO[C@@H]2C1`: the cytotoxicity at 10 µM was -93.5%.
The result for `Cc1cccc(CN2CC[C@@H]3[C@@H]2CCN3C(=O)Cc2cccs2)n1` reads -114%.
The result for `O=C(c1cccnc1)N1CCc2ncnc(N3CCOCC3)c2CC1` reads -79.3%.
As for `COc1ncccc1CN1CCC2(CC1)CN(c1ccccn1)CCO2`, the figure is -6.6%; as for `c1cn2c(n1)CN(CC1CC1)CC(CN1CCOCC1)C2` (centres undefined), 1.49%.
Regarding `Cc1ccoc1C(=O)N1C[C@H]2CCC[C@@]2(COCc2ccncc2)C1`, the cytotoxicity at 10 µM came out at 9.56%.
Regarding `Cc1ccc(NC(=O)Nc2c(O)c3ccccc3oc2=O)cc1`, the cytotoxicity at 10 µM was found to be 3.21%.
The result for `Cc1cnc(C(=O)N2C[C@@H]3CC[C@H]2CN(Cc2cscn2)C3)[nH]1` reads 4.16%; that for `Cc1cnc(C(=O)N2C[C@@H]3CC[C@H]2CN(S(=O)(=O)N(C)C)C3)cn1`, -6.77%.
